Square brackets hold non-standard residues; d marks the D form. Peptide text beside a SMILES is read from it. * marks the point of attachment. NMeY = CN[C@@H](Cc1ccc(O)cc1)C(=O)O; Hydrocinnamoyl = O=C(CCc1ccccc1)*; NMeF = CN[C@@H](Cc1ccccc1)C(=O)O; Morpholide = C1CN(*)CCO1; Piperidide = C1CCN(*)CC1; Cbz = O=C(OCc1ccccc1)*; NHPh = c1ccc(N*)cc1

The species named for the assay is Rattus norvegicus. Kind of assay: Inhibition of rat recombinant Rab geranylgeranyltransferase at 100 uM in presence of canine Rab7 and rat REP1 NBD-FPP based continuous fluorimetric assay. An outline of the steps: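 Continuous fluorometric assay in 96/384-well format: 3 μM Rab7, 3 μM REP1, 9 μM NBD-FPP and 400 nM RabGGTase, with or without inhibitor. […] IC50 was calculated from three independent measurements.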
As usually defined, the inhibition is the drop in the measured response relative to a control, in per cent. For `CCCCCCCCCCC(=O)N[C@@H](Cc1ccc(O)cc1)C(=O)N[C@@H](Cc1c[nH]cn1)C(=O)N[C@@H](Cc1c[nH]cn1)C(=O)NCCCCN`, the inhibition turned out to be 73%.
The result for `CON(C)C(=O)[C@H](CCC(N)=O)NC(=O)[C@H](Cc1ccccc1)NC(=O)[C@H](C)NC(=O)CCc1ccccc1` reads 112%.
Take `O=C(/C=C/c1ccc(F)cc1)N[C@@H](CO)C(=O)N[C@@H](Cc1ccccc1)C(=O)N[C@@H](CO)C(=O)Nc1ccc(F)cc1F`: the inhibition was 92%.
The result for `NC(=O)CC[C@H](NC(=O)[C@H](Cc1ccccc1)NC(=O)CNC(=O)CCc1ccccc1)C(=O)Nc1ccc(F)cc1F` reads 93%; that for `CC[C@H](C)[C@H](NC(=O)c1ccc(-c2ccccc2)cc1)C(=O)N[C@@H](C(=O)N[C@@H](CCC(N)=O)C(=O)OCCCl)C(C)C`, 89%; that for `C[C@H](NC(=O)c1coc(-c2ccccc2)n1)C(=O)NCC(=O)N[C@@H](Cc1ccc(O)cc1)C(=O)Nc1ccc(F)cc1F`, 83%.
The result for `O=C(CNC(=O)c1coc(-c2ccccc2)n1)N[C@@H](Cc1cn(C(c2ccccc2)(c2ccccc2)c2ccccc2)cn1)C(=O)N[C@@H](Cc1ccccc1)C(=O)O` reads 77%; that for `CCCCCCCCCCCOc1ccc(C(=O)N[C@@H](Cc2ccc(O)cc2)C(=O)N[C@@H](Cc2ccc(O)cc2)C(=O)N[C@@H](Cc2ccc(O)cc2)C(=O)NCCCn2ccnc2)cc1`, 48%; that for `CC[C@H](C)[C@H](NC(=O)c1ccc(-c2ccccc2)cc1)C(=O)N[C@@H](C(=O)N[C@@H](CCC(N)=O)C(=O)OCCc1scnc1C)C(C)C`, 86%.
The figure for `CCCCCc1ccc(/C=C/C(=O)N[C@H](Cc2cnc[nH]2)C(=O)N[C@@H](Cc2ccc(O)cc2)C(=O)N[C@@H](Cc2ccccc2)C(=O)O)cc1` is 17%; for `CCCCCCCCCCC(=O)N[C@@H](Cc1c[nH]cn1)C(=O)N[C@@H](Cc1c[nH]cn1)C(=O)N[C@@H](CO)C(=O)Nc1ccccn1` it is 61%.
Take `O=C(CCc1ccc(F)cc1)N[C@@H](Cc1ccc(O)cc1)C(=O)NCC(=O)N[C@@H](Cc1ccc(O)cc1)C(=O)Nc1ccc(F)cc1F`: the inhibition came to 89%.
Regarding `O=C(CNC(=O)[C@H](Cc1cn(C(c2ccccc2)(c2ccccc2)c2ccccc2)cn1)NC(=O)c1coc(-c2ccccc2)n1)N[C@@H](Cc1c[nH]c2ccccc12)C(=O)O`, the inhibition was found to be 74%.
`CCCCCCCCCCC(=O)N[C@@H](Cc1ccc(O)cc1)C(=O)N[C@@H](Cc1c[nH]cn1)C(=O)N[C@@H](Cc1ccc(O)cc1)C(=O)NOC(C)(C)C`: the inhibition was 79%.
The figure for `CC(C)[C@H](NC(=O)c1coc(-c2ccccc2)n1)C(=O)NCC(=O)N[C@@H](Cc1ccc(O)cc1)C(=O)Nc1ccc(F)cc1F` is 102%.
As for `CCCCCCCCCCCOc1ccc(C(=O)N[C@@H](Cc2ccc(O)cc2)C(=O)N[C@@H](Cc2ccc(O)cc2)C(=O)N[C@@H](Cc2ccc(O)cc2)C(=O)O)cc1`, the inhibition was found to be 106%.
The result for `O=C(CNC(=O)c1csc(C2CCNCC2)n1)N[C@@H](Cc1ccccc1)C(=O)N[C@@H](Cc1c[nH]cn1)C(=O)O` reads 124%.
The result for `CON(C)C(=O)[C@H](Cc1ccc(O)cc1)NC(=O)CNC(=O)[C@H](Cc1ccc(O)cc1)NC(=O)CCc1ccc(F)cc1` reads 80%; that for `NC(=O)CC[C@H](NC(=O)[C@H](Cc1ccccc1)NC(=O)[C@H](CO)NC(=O)CCc1ccccc1)C(=O)NC1CCCCC1`, 99%; that for `O=C(CNC(=O)[C@@H]1CCCN1C(=O)c1coc(-c2ccccc2)n1)N[C@@H](Cc1c[nH]cn1)C(=O)Nc1ccc(F)cc1F`, 87%.
The figure for `CC(C)C[C@H](NC(=O)[C@H](CO)NC(=O)[C@H](Cc1ccccc1)NC(=O)/C=C/c1ccc(F)cc1)C(N)=O` is 98%; for `CC(C)C[C@H](NC(=O)/C=C/c1ccccc1)C(=O)N[C@@H](Cc1ccccc1)C(=O)N[C@@H](Cc1ccccc1)C(=O)Nc1ccc([N+](=O)[O-])cc1Cl` it is 104%; for `NC(=O)CC[C@H](NC(=O)[C@H](Cc1ccccc1)NC(=O)CNC(=O)CCc1ccccc1)C(=O)Nc1ccccc1` (Hydrocinnamoyl-Gly-Phe-Gln-NHPh) it is 80%.
With `CCCCCCCCCCCCCCCC(=O)N[C@@H](Cc1ccc(O)cc1)C(=O)N[C@@H](Cc1ccc(O)cc1)C(=O)N[C@@H](Cc1ccc(O)cc1)C(=O)OCCN`, the inhibition is 110%.
The figure for `CCC/C=C\c1ccccc1/C=C/C(=O)N[C@H](Cc1ccc(O)cc1)C(=O)N(C)[C@@H](Cc1ccc(OC)cc1)C(=O)N(C)[C@@H](Cc1ccccc1)C(=O)OCc1cnc(C)s1` is 97%; for `CCCCCCCCCCCOc1ccc(C(=O)N[C@@H](Cc2c[nH]cn2)C(=O)N[C@@H](Cc2ccc(O)cc2)C(=O)N[C@@H](Cc2ccccc2)C(=O)Nc2nccs2)cc1` it is 76%.
The result for `O=C(CNC(=O)[C@H](Cc1ccc(O)cc1)NC(=O)c1ccc(F)cc1)N[C@@H](Cc1ccc(O)cc1)C(=O)NCc1ccccc1` reads 60%; that for `Cc1nc(C)c(C(=O)OC[C@H](NC(=O)[C@H](C)NC(=O)[C@H](COC(=O)c2oc(C)nc2C)NC(=O)c2coc(-c3ccccc3)n2)C(=O)O)o1`, 95%; that for `CCCCCCCCCCCOc1ccc(C(=O)N[C@@H](Cc2ccc(O)cc2)C(=O)N[C@@H](Cc2ccc(O)cc2)C(=O)N[C@@H](Cc2ccc(O)cc2)C(=O)NCC(O)CO)cc1` (stereo not given in full), 90%.
The result for `CC[C@H](C)[C@H](NC(=O)c1ccc(-c2ccccc2)cc1)C(=O)N[C@@H](C(=O)N[C@@H](CCC(N)=O)C(=O)NNC(=O)OC)C(C)C` reads 99%; that for `CC(=O)Nc1cc(C(=O)N2CCC[C@H]2C(=O)N[C@@H](C(=O)N[C@@H](CCC(=O)O)C(N)=O)C(C)C)ccc1[N+](=O)[O-]`, 111%; that for `COC(=O)[C@H](Cc1ccc(O)cc1)NC(=O)CNC(=O)[C@H](Cc1ccc(O)cc1)NC(=O)c1ccc(F)cc1`, 93%.
Take `O=C(CCc1ccccc1)N[C@@H](CO)C(=O)N[C@@H](Cc1ccccc1)C(=O)N[C@@H](CO)C(=O)N1CCOCC1` (Hydrocinnamoyl-Ser-Phe-Ser-Morpholide): the inhibition amounted to 94%.
Regarding `NCCCCNC(=O)[C@H](Cc1ccc(O)cc1)NC(=O)CNC(=O)[C@H](Cc1ccc(O)cc1)NC(=O)c1ccc(F)cc1`, the inhibition came out at 88%.
For `CCCCCCCCCCCOc1ccc(C(=O)N[C@@H](Cc2ccc(O)cc2)C(=O)N[C@@H](Cc2ccc(O)cc2)C(=O)N[C@@H](Cc2ccc(O)cc2)C(N)=O)cc1`, the inhibition is 103%.
The result for `CCCCCCCCCCCOc1ccc(C(=O)N[C@@H](Cc2c[nH]cn2)C(=O)N[C@@H](Cc2ccc(O)cc2)C(=O)N[C@@H](Cc2ccccc2)C(=O)NCCCCN)cc1` reads 127%; that for `CN(C(=O)[C@H](Cc1cnc[nH]1)NC(=O)OCc1ccccc1)[C@@H](Cc1ccc(O)cc1)C(=O)N(C)[C@@H](Cc1ccccc1)C(=O)O` (Cbz-His-[NMeY]-[NMeF]-OH), 54%; that for `O=C(N[C@@H](CO)C(=O)N[C@@H](Cc1ccccc1)C(=O)N[C@@H](CO)C(=O)OCCCl)C(Br)C(Br)c1ccc(F)cc1` (stereo not given in full), 98%.
On to `CC(C)(C)Oc1ccc(C[C@H](NC(=O)c2coc(-c3ccccc3)n2)C(=O)NCC(=O)N[C@@H](Cc2c[nH]c3ccccc23)C(=O)O)cc1`, for which the inhibition turned out to be 32%.
The figure for `CCCCCCCCCCCC(=O)N[C@@H](Cc1ccc(O)cc1)C(=O)N[C@@H](Cc1c[nH]cn1)C(=O)N[C@@H](Cc1ccc(O)cc1)C(=O)Nc1ccccc1N` is 42%; for `CC(C)C[C@H](NC(=O)[C@H](COC(C)(C)C)NC(=O)[C@H](Cc1ccccc1)NC(=O)c1ccc(-c2ccccc2)cc1)C(=O)O` it is 81%.
The figure for `NC(=O)CC[C@H](NC(=O)[C@H](Cc1ccccc1)NC(=O)CNC(=O)CCc1ccccc1)C(N)=O` (Hydrocinnamoyl-Gly-Phe-Gln-NH2) is 103%.
The result for `CON(C)C(=O)[C@H](CCC(N)=O)NC(=O)[C@H](Cc1ccccc1)NC(=O)[C@@H](NC(=O)/C=C/c1ccccc1)[C@@H](C)O` reads 80%; that for `O=C(CCc1ccccc1)N[C@@H](CO)C(=O)N[C@@H](Cc1ccccc1)C(=O)N[C@@H](CO)C(=O)N1CCCCC1` (Hydrocinnamoyl-Ser-Phe-Ser-Piperidide), 62%.
As to `C=CCOC(=O)[C@H](Cc1c[nH]cn1)NC(=O)[C@H](Cc1ccccc1)NC(=O)CNC(=O)C1COC(c2ccccc2)=N1` (stereo not given in full), the inhibition was found to be 106%.
The figure for `CC(=O)Nc1cc(C(=O)N2CCC[C@H]2C(=O)N[C@@H](C(=O)N[C@@H](CCC(=O)O)C(=O)O)C(C)C)ccc1[N+](=O)[O-]` is 95%; for `CCCCCCCCCCCOc1ccc(C(=O)N[C@@H](Cc2ccc(O)cc2)C(=O)N[C@@H](Cc2ccc(O)cc2)C(=O)N[C@@H](Cc2ccc(O)cc2)C(=O)N(C)OC)cc1` it is 75%.
Consider `C[C@H](NC(=O)[C@@H](NC(=O)c1ccc(-c2ccccc2)cc1)[C@@H](C)O)C(=O)N[C@@H](CCC(N)=O)C(=O)Nc1nccs1`, for which the inhibition came to 108%.
On to `O=C(CCNC(=O)[C@H](Cc1c[nH]cn1)NC(=O)OCc1ccccc1)N[C@@H](Cc1ccc(O)cc1)C(=O)NCC(O)CO` (stereo not given in full), for which the inhibition stood at 89%.
The figure for `CCCCCCCCCCCOc1ccc(C(=O)N[C@@H](Cc2ccc(O)cc2)C(=O)N[C@@H](Cc2ccc(O)cc2)C(=O)N[C@@H](Cc2ccc(O)cc2)C(=O)NC2CCCCC2)cc1` is 91%.
The figure for `O=C(CNC(=O)[C@@H]1CCCN1C(=O)/C=C/c1ccccc1)N[C@@H](Cc1ccccc1)C(=O)NC1CCCCC1` is 61%; for `O=C(CNC(=O)[C@H](Cc1ccccc1)NC(=O)c1coc(-c2ccccc2)n1)N[C@@H](CO)C(=O)Nc1cncs1` it is 116%.
The figure for `CC(C)C[C@H](NC(=O)/C=C/c1ccccc1)C(=O)N[C@@H](Cc1ccccc1)C(=O)N[C@@H](Cc1ccccc1)C(=O)NC1CCCCC1` is -4%; for `CCCCCCCCCCCCCC(=O)N[C@@H](Cc1ccc(O)cc1)C(=O)N[C@@H](Cc1ccc(O)cc1)C(=O)N[C@@H](Cc1ccc(O)cc1)C(=O)NC1CCCCC1` it is 93%; for `C[C@@H](NC(=O)CCc1ccccc1)C(=O)N[C@@H](Cc1ccccc1)C(=O)N[C@@H](CCC(=O)O)C(=O)Nc1cccc(Br)n1` it is 100%.

The values are drawn from ChEMBL document CHEMBL1153722, “Design, synthesis, and characterization of peptide-based rab geranylgeranyl transferase inhibitors” (J Med Chem, 2009).
